Measurements taken from ChEMBL document CHEMBL3808312, “Bioactive Constituents of Glycyrrhiza uralensis (Licorice): Discovery of the Effective Components of a Traditional Herbal Medicine” (J Nat Prod, 2016).
Calls of active or inactive are those of the source. The calls are words filed in the database; no cut-off is given here.

What was measured:
SW480 [1] = test: Cytotoxicity against human SW480 cells assessed as reduction in cell viability after 24 hrs by MTS assay; assay type: functional, cell-based; settings: SW480, 24 h
Outline: (§1)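 Cells seeded at 5 × 10^3/well and cultured overnight, then exposed to compounds for 24 h. Viability read by MTS. Media: SW480 in RPMI1640, A549 in DMEM, MCF7 in MEM. […] Irinotecan positive control.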

Tyrosinase = target: T1, Tyrosinase (Homo sapiens, UniProt P14679); test: Inhibition of tyrosinase (unknown origin) using L-tyrosine as substrate assessed as oxidation of L-tyrosine after 15 mins
T1 sequence (P14679 whole entry): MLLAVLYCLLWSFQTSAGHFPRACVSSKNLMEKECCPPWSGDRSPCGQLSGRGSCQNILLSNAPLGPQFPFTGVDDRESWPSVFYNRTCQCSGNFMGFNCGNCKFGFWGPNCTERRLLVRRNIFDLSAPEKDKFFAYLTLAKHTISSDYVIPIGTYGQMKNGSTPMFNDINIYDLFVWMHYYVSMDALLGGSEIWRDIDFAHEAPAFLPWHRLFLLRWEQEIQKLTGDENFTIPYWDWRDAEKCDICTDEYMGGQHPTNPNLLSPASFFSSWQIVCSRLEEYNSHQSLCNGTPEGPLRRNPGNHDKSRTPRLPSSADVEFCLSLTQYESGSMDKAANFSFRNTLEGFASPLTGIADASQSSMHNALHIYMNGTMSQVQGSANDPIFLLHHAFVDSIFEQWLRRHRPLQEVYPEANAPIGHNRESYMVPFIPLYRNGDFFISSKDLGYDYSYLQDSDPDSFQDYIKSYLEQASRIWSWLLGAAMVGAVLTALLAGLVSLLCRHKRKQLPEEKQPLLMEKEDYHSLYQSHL
Outline: (§2)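 Tyrosinase at 333 U/mL (stock) in 45 mM sodium phosphate, pH 6.6, with 2 mM L-tyrosine (stock). Incubated 37 °C for 15 min; oxidation read at 492 nm. Screened at 20 μM; dose-response for IC50. Glyasperin C positive control.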

HepG2 [2] = test: Cytotoxicity against human HepG2 cells assessed as reduction in cell viability at 10 uM after 24 hrs by MTS assay; assay type: functional
SW480 [3] = test: Cytotoxicity against human SW480 cells assessed as reduction in cell viability at 10 uM after 24 hrs by MTS assay; assay type: functional
Outline: (§3)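 Cells seeded at 5 × 10^3/well and cultured overnight, then exposed to compounds for 24 h. Viability read by MTS. Media: SW480 in RPMI1640, A549 in DMEM, MCF7 in MEM. Irinotecan positive control.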

[4] = target: T2, Tyrosinase (Homo sapiens) (UniProt P14679); test: Inhibition of tyrosinase (unknown origin) using L-tyrosine as substrate assessed as oxidation of L-tyrosine at 20 uM after 15 mins; outline: as §2
T2 sequence (whole entry): T1 sequence (P14679 whole entry)

A549 [5] = test: Cytotoxicity against human A549 cells assessed as reduction in cell viability at 10 uM after 24 hrs by MTS assay; assay type: functional; outline: as §3
HepG2 [6] = test: Cytotoxicity against human HepG2 cells assessed as reduction in cell viability after 24 hrs by MTS assay; assay type: functional, cell-based; settings: HepG2, 24 h; outline: as §1
A549 [7] = test: Cytotoxicity against human A549 cells assessed as reduction in cell viability after 24 hrs by MTS assay; assay type: functional, cell-based; settings: A549, 24 h; outline: as §1
MCF7 [8] = test: Cytotoxicity against human MCF7 cells assessed as reduction in cell viability after 24 hrs by MTS assay; assay type: functional, cell-based; settings: MCF7, 24 h; outline: as §1
MCF7 [9] = test: Cytotoxicity against human MCF7 cells assessed as reduction in cell viability at 10 uM after 24 hrs by MTS assay; assay type: functional; outline: as §3
[10] = target: T3, Nuclear factor erythroid 2-related factor 2 (Homo sapiens) (UniProt Q16236); test: Activation of NRF2 in human HepG2 cells by Western blot analysis; assay type: cell-based
T3 sequence (whole entry): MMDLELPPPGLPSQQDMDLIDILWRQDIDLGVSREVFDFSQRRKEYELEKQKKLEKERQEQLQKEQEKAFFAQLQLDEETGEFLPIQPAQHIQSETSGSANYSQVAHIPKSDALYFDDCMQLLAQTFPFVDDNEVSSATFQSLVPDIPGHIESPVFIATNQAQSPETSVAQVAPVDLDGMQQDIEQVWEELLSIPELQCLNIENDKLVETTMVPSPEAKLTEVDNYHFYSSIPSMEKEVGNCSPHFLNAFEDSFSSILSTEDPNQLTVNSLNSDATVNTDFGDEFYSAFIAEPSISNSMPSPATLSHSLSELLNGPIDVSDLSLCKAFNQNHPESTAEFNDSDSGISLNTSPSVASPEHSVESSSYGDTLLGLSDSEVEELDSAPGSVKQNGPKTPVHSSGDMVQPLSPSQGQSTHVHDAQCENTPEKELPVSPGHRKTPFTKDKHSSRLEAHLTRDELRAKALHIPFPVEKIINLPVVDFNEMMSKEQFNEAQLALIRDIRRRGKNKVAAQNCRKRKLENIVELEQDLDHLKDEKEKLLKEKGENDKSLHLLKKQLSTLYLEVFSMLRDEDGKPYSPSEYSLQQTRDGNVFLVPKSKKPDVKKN
Outline: (§4)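 HepG2 cells treated with or without compound. HO-1 and NQO1 transcripts measured by RT-PCR after total RNA extraction and reverse transcription, amplified against β-actin with human primers. For protein, 20 μg lysate (RIPA) separated on 10% SDS-PAGE, blotted to PVDF, probed with antibodies to Nrf2, HO-1, NQO-1 and β-actin, and detected by ECL.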

[11] = target: T3, Nuclear factor erythroid 2-related factor 2 (Homo sapiens); test: Activation of NRF2 transcription in human HepG2C8 cells at 40 uM after 6 hrs by luciferase reporter gene assay relative to control; assay type: cell-based
Outline: (§5)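 Luciferase reporter in HepG2C8 cells, which are HepG2 stably transfected with an Nrf2 luciferase reporter and grown in MEM. Screened at 10 μM, with dose-response over 2.5−40 μM. Activity expressed as fold of control. tBHQ positive control.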

[12] = target: T3, Nuclear factor erythroid 2-related factor 2 (Homo sapiens); test: Activation of NRF2 transcription in human HepG2C8 cells at 10 uM after 6 hrs by luciferase reporter gene assay relative to control; assay type: cell-based; outline: as §5
Mus musculus [13] = test: In vivo NRF2 activation in ip dosed C57BL/6J mouse assessed as increase in liver transcription of NQO-1 administered as qd for 3 days measured 3 hrs post last dose by qRT-PCR analysis; assay type: functional, organism-based
Outline: (§6)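 Male C57BL/6J mice given compound in corn oil at 5 or 10 mg/kg ip for three consecutive days; controls received corn oil. Liver harvested 3 h after final dose. HO-1 and NQO-1 mRNA measured by qRT-PCR with mouse primers. Nrf2 and HO-1 protein measured by Western blot (20 μg, 10% SDS-PAGE, ECL).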

Mus musculus [14] = test: In vivo increase in HO-1 levels in C57BL/6J mouse liver at 5 to 10 mg/kg, ip qd administered for 3 days measured 3 hrs post last dose by Western blot analysis; assay type: functional, organism-based; outline: as §6
[15] = target: T3, Nuclear factor erythroid 2-related factor 2 (Homo sapiens); test: Activation of NRF2 transcription in human HepG2C8 cells after 6 hrs by luciferase reporter gene assay; assay type: cell-based; outline: as §5
Mus musculus [16] = test: In vivo increase in NRF2 levels in C57BL/6J mouse liver at 5 to 10 mg/kg, ip qd administered for 3 days measured 3 hrs post last dose by Western blot analysis; assay type: functional, organism-based; outline: as §6
[17] = target: T3, Nuclear factor erythroid 2-related factor 2 (Homo sapiens); test: Activation of NRF2 in human HepG2 cells assessed as induction of HO-1 transcription by RT-PCR analysis; assay type: cell-based; outline: as §4
HepG2 [18] = test: Toxicity in human HepG2 cells at 20 to 40 uM; assay type: cell-based; settings: hepg2, 40 µM
Mus musculus [19] = test: Hepatoprotective activity in C57BL/6J mouse assessed as prevention of CCL4-induced severe hepatic lesions at 5 mg/kg, ip administered qd for 3 days followed by CCL4 addition at 3 hrs post last dose measured after 24 hrs by hematoxylin-eosin staining; assay type: functional, organism-based
Outline: (§7)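 Seven-week-old male C57BL/6J mice, n = 10/group, given compound in corn oil (0.5 or 1 mg/mL) at 5 or 10 mg/kg ip once daily for 3 days. CCl4 at 200 μL/kg ip (2% v/v in corn oil) given 3 h after the last dose. Sacrifice at 24 h. Serum ALT/AST measured; liver GSH by GSH/GSSG kit normalized to BCA protein; left lobe H&E stained and scored blind at 4× and 20×.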

[20] = target: T3, Nuclear factor erythroid 2-related factor 2 (Homo sapiens); test: Activation of NRF2 in human HepG2 cells assessed as induction of NQO-1 transcription by RT-PCR analysis; assay type: cell-based; outline: as §4
[21] = target: T3, Nuclear factor erythroid 2-related factor 2 (Homo sapiens); test: Activation of NRF2 in human HepG2 cells assessed as upregulation of HO-1 level by Western blot analysis; assay type: cell-based; outline: as §4
Mus musculus [22] = test: (§8) Hepatoprotective activity in C57BL/6J mouse assessed as attenuation of CCL4-mediated GSH level depletion measured as GSH level […] of protein at 5 mg/kg, ip administered qd for 3 days followed by CCL4 addition at 3 hrs post last dose measured after 24 hrs by GSH/GSSG assay (reference value: 0.86 +/- 0.38 nmol); assay type: functional; outline: as §7
Mus musculus [23] = test: In vivo NRF2 activation in ip dosed C57BL/6J mouse assessed as increase in liver transcription of HO-1 administered as qd for 3 days measured 3 hrs post last dose by qRT-PCR analysis; assay type: functional, organism-based; outline: as §6
Influenza A virus = test: Antiviral activity against Influenza A virus A/WSN/33(H1N1) infected in MDCK cells at 100 uM preincubated with virus for 15 mins followed by cells addition measured at 36 hrs post infection; assay type: functional, A/WSN/1933(H1N1)
Outline: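 MDCK canine kidney cells grown in DMEM and infected with influenza A/WSN/33 (H1N1). Compounds screened at 100 μM. Oseltamivir phosphate served as the positive control.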

Mus musculus [24] = test: Hepatoprotective activity in ip dosed C57BL/6J mouse assessed as reduction in CCL4-induced serum AST level administered qd for 3 days followed by CCL4 addition at 3 hrs post last dose measured after 24 hrs; assay type: functional, organism-based; outline: as §7
Mus musculus [25] = test: as §8, with “at 10” for “at 5”; assay type: functional; outline: as §7
[26] = target: T3, Nuclear factor erythroid 2-related factor 2 (Homo sapiens); test: Activation of NRF2 transcription in human HepG2C8 cells at 20 uM after 6 hrs by luciferase reporter gene assay relative to control; assay type: cell-based; outline: as §5
Mus musculus [27] = test: Hepatoprotective activity in ip dosed C57BL/6J mouse assessed as reduction in CCL4-induced serum ALT level administered qd for 3 days followed by CCL4 addition at 3 hrs post last dose measured after 24 hrs; assay type: functional, organism-based; outline: as §7

How did the IC50 (SW480 [1]) turn out when COc1cc2c(c(OC)c1CC=C(C)C)C[C@H](c1ccc(O)cc1O)CO2 [GLYASPERIN D] was run?
Its IC50 is 7.2 µM.

What about the IC50 (Tyrosinase) of the same compound?
Its IC50 is 0.154 µM.

What about the Activity (HepG2 [2]) of the same compound?
Its Activity is 99%.

What about the Activity (SW480 [3]) of the same compound?
The Activity was 78%.

And the inhibition [4]?
The inhibition was over 95%.

And the Activity (A549 [5])?
The Activity was 25%.

And the IC50 (HepG2 [6])?
The IC50 was 3.8 µM.

What about the IC50 (A549 [7]) of the same compound?
The IC50 was 12.9 µM.

And the IC50 (MCF7 [8])?
Its IC50 is 6.7 µM.

What about the Activity (MCF7 [9]) of the same compound?
The Activity was 98%.

With COc1cc(O)ccc1/C=C/C(=O)c1ccc(O)cc1 [ECHINATIN] as the compound, how does the Activity [10] read?
Its Activity is “Dose-dependent effect”.

And the fold change (FC) [11]?
The fold change (FC) was 4.3.

And the fold change (FC) [12]?
Its fold change (FC) is 5.46.

And the Activity (Mus musculus [13])?
Its Activity is “Dose-dependent effect”.

What about the Activity (Mus musculus [14]) of the same compound?
Its Activity is “Active”.

What about the Activity [15] of the same compound?
Its Activity is “Dose-dependent effect”.

And the Activity (Mus musculus [16])?
The Activity was “Active”.

And the Activity [17]?
Its Activity is “Dose-dependent effect”.

And the Activity (HepG2 [18])?
The Activity was “Toxic”.

And the Activity (Mus musculus [19])?
Its Activity is “Active”.

What about the Activity [20] of the same compound?
Its Activity is “Dose-dependent effect”.

And the Activity [21]?
The Activity was “Dose-dependent effect”.

What about the inhibition [4] of the same compound?
The inhibition was “Active”.

What about the Activity (Mus musculus [22]) of the same compound?
The Activity was 2.42 nmol.

What about the Activity (Mus musculus [23]) of the same compound?
The Activity was “Dose-dependent effect”.

What about the Activity (Influenza A virus) of the same compound?
Its Activity is over 30%.

What about the Activity (Mus musculus [24]) of the same compound?
Its Activity is “Dose-dependent effect”.

And the Activity (Mus musculus [25])?
Its Activity is 2.58 nmol.

What about the fold change (FC) [26] of the same compound?
The fold change (FC) was 6.8.

What about the Activity (Mus musculus [27]) of the same compound?
The Activity was “Dose-dependent effect”.
